Experimental findings from PubChem BioAssay are described below.

The nature of assay [1]: inhibitors of TNFa-induced NFkB p65 translocation, primary screen, imaging, HUVEC, MLSMR starter and 10KST1 sets (AID 438;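 active = inhibition above 20% together with a positive visual image hit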;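 note: compound added about 3h40 before a 20 min TNFalpha stimulation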;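 for inhibition: signal is the nuclear over cytoplasmic p65 intensity ratio per well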). The following applies: HUVEC TNFa-induced p65 nuclear translocation; cell count: measured here: nuclei count (cytotoxicity indicator), at 2.08 µM; inhibition: at 2 µM, stronger effect = higher value, 0% TNFa-plus-vehicle, 100% no-TNFa wells.
Assay [2] can be described thus: reduction of polyQ htt aggregates in cells – imaging, exon1htt(103Q)mCFP cells, high-content imaging, primary screen (AID 483;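 active = visual image review flags a hit and inhibition of aggregation exceeds 20%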;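 note: compound exposure lasted 3 days before fixation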;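 for nuclei count: percent of the per-plate median nuclei count of sample wells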). The following applies: exon1htt(103Q)mCFP cell line, aggregate imaging, at 2 µM; inhibition of aggregation: stronger effect = higher value; nuclei count: measured here: cell count, toxicity.
Assay [3] can be described thus: endothelial E-selectin expression blockers – imaging, HUVEC, immunofluorescence, MLSMR starter and 10KST1 sets, primary screen (AID 487).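 For inhibition: signal is fraction of cell area covered by stained E-selectin grains.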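 For nuclei count: 100% = median nuclei count of all wells on the same plate.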 The following applies: HUVEC TNFalpha-induced E-selectin immunofluorescence imaging, at 2 µM; inhibition: stronger effect = higher value; nuclei count: measured here: cell number, toxicity.
Assay [4] deals with Voltage-gated potassium channel subunit beta-2 (Rattus norvegicus) (UniProt P62483). The assay can be described thus: inhibitors of rat Kvbeta2 reductase activity – biochemical, NADPH fluorescence, primary screen (AID 622;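 active = fluorescence slope higher than the sample average by over 3 SD, cut at about -0.22 in these data, passing the limit was not always enough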;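 note: slope of raw intensity against log time taken from 70 to 1610 s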). The following applies: recombinant KvBeta, 4-cyanobenzaldehyde reduction, at 10 µM, stronger effect = higher value.
Assay [5] has the same target. As to the kind of experiment: enhancers of rat Kvbeta2 NADPH turnover – biochemical, NADPH fluorescence, primary screen (AID 623;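 active = NADPH fluorescence slope more negative than the mean of all samples by about 3 SD, 99.7% confidence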;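 note: fluorescence intensity change per second fitted from 20 to 320 s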). The settings on record: Recombinant KvBeta, NADPH fluorescence decrease slope, 10 min; at 10 µM; stronger effect = lower value.
Assay [6] concerns the target Muscarinic acetylcholine receptor M4 (Homo sapiens) (UniProt P08173). As to the kind of experiment: M4-linked GIRK flux change, two-sided – cell-based, HEK293 M4/GIRK, thallium flux, BTC-AM, M4 allosteric agonist project, primary screen (AID 625;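 active = fluorescence slope after compound addition differing from the mean of all tested samples at 99.7% confidence, mostly higher but some lower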;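 note: thallium influx through GIRK channels coupled to M4 in HEK293 cells with BTC-AM dye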). The settings on record: at 10 µM, actives lie on both sides. The essentials: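 Material: HEK293 cells with M4 receptor and GIRK channels; Times: cells overnight at 37 °C, BTC-AM loading 1 h, reads 2 min total; Technique: kinetic BTC-AM fluorescence sampled at 1 Hz, 10 s pre-addition baseline; Read-out basis: slope over 15–24 s of trace normalized to starting intensity; Controls: carbachol positive, DMSO negative.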

Assay [7] in a line: blockers of RIG-like receptor reporter activation – cell-based, Sendai virus stimulus, luciferase, 10K MLSCN set, TLR/RLR signaling modifier project, primary screen (AID 602276;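 active = inhibition at or above 50% at 10 µM; inactive = inhibition below 50%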;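 note: firefly luciferase from ISG56 promoter only with Renilla not read in this screen; 0% = Sendai virus plus DMSO and 100% = medium plus DMSO without virus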). The settings on record: HEK293 RL24 IRF3 luciferase reporter, at 10 µM, stronger effect = higher value.
Assay [8] in a line: TLR3 IRF3 reporter activation blockers – cell-based, poly I:C stimulus, luciferase, 10K MLSCN set, primary screen (AID 602277;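 active = inhibition of the reporter signal at or above 50%; inactive = inhibition below 50%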). The settings on record: HEK293-TLR3 RL24 IRF3 luciferase reporter, at 10 µM, stronger effect = higher value. Background: A reporter such as luciferase makes a cellular process visible.

The source made the active and inactive calls.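 Rule for the calls, unless noted: active = visually confirmed hit in the image check and inhibition above 20%; inconclusive = visually confirmed hit but inhibition not above 20%; inactive = no visual hit in the image check.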

Sequence of Muscarinic acetylcholine receptor M4 (Homo sapiens) (P08173 whole entry, looked up): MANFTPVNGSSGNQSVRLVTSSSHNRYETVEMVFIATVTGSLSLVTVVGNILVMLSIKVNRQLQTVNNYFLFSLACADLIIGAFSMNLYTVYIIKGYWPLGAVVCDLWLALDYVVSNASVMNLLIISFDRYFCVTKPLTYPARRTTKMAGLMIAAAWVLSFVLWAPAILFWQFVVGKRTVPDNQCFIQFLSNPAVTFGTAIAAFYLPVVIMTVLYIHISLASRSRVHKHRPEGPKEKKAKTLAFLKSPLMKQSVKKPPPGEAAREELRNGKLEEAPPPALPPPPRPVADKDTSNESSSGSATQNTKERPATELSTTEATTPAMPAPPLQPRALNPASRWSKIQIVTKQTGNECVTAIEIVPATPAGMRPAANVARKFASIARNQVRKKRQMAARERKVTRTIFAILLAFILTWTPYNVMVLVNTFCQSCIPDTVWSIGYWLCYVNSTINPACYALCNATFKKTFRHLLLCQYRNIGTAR
Sequence of Voltage-gated potassium channel subunit beta-2 (Rattus norvegicus) (P62483 whole entry, looked up): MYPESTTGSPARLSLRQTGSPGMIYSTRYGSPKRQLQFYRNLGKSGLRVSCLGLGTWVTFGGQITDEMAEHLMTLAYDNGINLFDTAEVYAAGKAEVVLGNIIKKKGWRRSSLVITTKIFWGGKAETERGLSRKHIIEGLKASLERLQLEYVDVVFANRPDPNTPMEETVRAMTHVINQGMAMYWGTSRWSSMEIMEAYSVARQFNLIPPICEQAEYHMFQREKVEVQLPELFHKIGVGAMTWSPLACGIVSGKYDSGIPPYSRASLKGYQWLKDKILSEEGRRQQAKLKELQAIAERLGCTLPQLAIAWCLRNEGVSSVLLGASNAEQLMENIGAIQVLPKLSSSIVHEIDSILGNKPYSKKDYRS

For the molecule `COc1ccc(S(=O)(=O)N(C)c2ccc(C(=O)N3CCOCC3)cc2)cc1`, the cell count in assay [1] was determined as 321. The inhibition (usually the relative decrease from the control value, in per cent) in assay [1] is -2.9% (inactive); in assay [3] it was -106% (inactive); in assay [7], 14.9% (inactive); in assay [8], 16.7% (inactive). Further, the inhibition of aggregation in assay [2] was -6.7% (inactive). Further, the nuclei count was 105% in assay [2] and 129% in assay [3]. Further, the fluorescence slope was -0.515 (inactive) in assay [4] and 0.00412 (inactive) in assay [6]. Also, the NADPH fluorescence slope in assay [5] is -0.000149 (inactive).
For `CCC(=O)OC1(C#CCOc2ccc(OC)cc2)CCN(C)CC1`, in assay [1], the cell count was 393. Moreover, the inhibition in assay [1] was -6.5% (inactive); in assay [3], -43.3% (inactive); in assay [7] it was 17.8% (inactive); in assay [8], 16% (inactive). In addition, in assay [2], the inhibition of aggregation is -20.2% (inactive). Further, the figures for the nuclei count in assay [2] and in assay [3] were 113% and 142%, respectively. Also, the fluorescence slope in assay [4] was -0.61 (inactive); in assay [6], 0.00292 (inactive). Moreover, in assay [5], the NADPH fluorescence slope was -2.5e-05 (inactive).
For `Cc1cc(C(F)F)n2ncc(C(=O)NC3CCCCCC3)c2n1`, the cell count in assay [1] was determined as 354. Moreover, the inhibition in assay [1] is 0% (inactive); in assay [3], 1.4% (inactive); in assay [7], 15.9% (inactive); in assay [8], 15.5% (inactive). Moreover, the inhibition of aggregation in assay [2] is -4.8% (inactive). For the same molecule, the nuclei count in assay [2] was found to be 106%; in assay [3], 113%. Moreover, the fluorescence slope is -0.569 (inactive) in assay [4] and 0.00445 (inactive) in assay [6]. In addition, the NADPH fluorescence slope in assay [5] is -7.1e-05 (inactive).
As to `O=C(O)COc1ccc(Oc2ccccc2)cc1`, the cell count in assay [1] turned out to be 357. Further, the inhibition was 0.5% (inactive) in assay [1], -8.6% (inactive) in assay [3], 3.08% (inactive) in assay [7] and 9.93% (inactive) in assay [8]. In assay [2], the inhibition of aggregation is 0.7% (inactive). The values for the nuclei count in assay [2] and in assay [3] were 103% and 112%, respectively. In addition, the values for the fluorescence slope in assay [4] and in assay [6] were -0.567 (inactive) and 0.00744 (inactive), respectively. Further, the NADPH fluorescence slope in assay [5] is 1.9e-05 (inactive).
Consider `O=C(Cn1cccc1C(=O)c1ccccc1)NCCN1CCOCC1`, for which, in assay [1], the cell count was 505. In addition, the inhibition was 12.5% (inactive) in assay [1], 25% (inactive) in assay [3], 0.991% (inactive) in assay [7] and 12.8% (inactive) in assay [8]. Further, the inhibition of aggregation in assay [2] is -9.1% (inactive). Moreover, the nuclei count in assay [2] was found to be 114%; in assay [3] it was 98.8%. Besides, the results for the fluorescence slope in assay [4] and in assay [6] were -0.583 (inactive) and 0.00604 (inactive), respectively. Further, the NADPH fluorescence slope in assay [5] was -1.2e-05 (inactive).
With `O=S(=O)(NCCCCCNS(=O)(=O)c1ccccc1)c1ccccc1`, the cell count in assay [1] stood at 468. The inhibition in assay [1] is 4.3% (inactive); in assay [3] it was -56.2% (inactive); in assay [7], 20.2% (inactive); in assay [8] it was 22.6% (inactive). Moreover, the inhibition of aggregation in assay [2] was -5% (inactive). Also, the nuclei count in assay [2] stood at 104%; in assay [3], 142%. The fluorescence slope in assay [4] is -0.547 (inactive); in assay [6] it was 0.00488 (inactive). The NADPH fluorescence slope in assay [5] was -3.3e-05 (inactive).
With `O=S(=O)(c1ccc(OCC(O)CN2CCC(Cc3ccccc3)CC2)cc1)N1CCOCC1` (centres undefined), the cell count in assay [1] came out at 730. Besides, the inhibition was 4.8% (inactive) in assay [1], -22.7% (inactive) in assay [3], -3.87% (inactive) in assay [7] and 3.35% (inactive) in assay [8]. For the same molecule, the inhibition of aggregation in assay [2] was -9.9% (inactive). The values for the nuclei count in assay [2] and in assay [3] were 120% and 116%, respectively. Moreover, the fluorescence slope in assay [4] was -0.46 (inactive); in assay [6], 0.00575 (inactive). Moreover, the NADPH fluorescence slope in assay [5] is -4e-06 (inactive).
In the case of `CCC(C)(C)NC(=O)C(OC(=O)c1ccco1)c1ccccc1OC` (centres undefined), in assay [1], the cell count amounted to 610. For the same molecule, the inhibition in assay [1] was -6.2% (inactive); in assay [3], -4.1% (inactive); in assay [7] it was 0.26% (inactive); in assay [8] it was 8.58% (inactive). Also, the inhibition of aggregation in assay [2] is 11% (inactive). Besides, the nuclei count turned out to be 87.5% in assay [2] and 107% in assay [3]. The fluorescence slope in assay [4] was -0.248 (inactive); in assay [6] it was 0.00739 (inactive). Further, the NADPH fluorescence slope in assay [5] was 3.7e-06 (inactive).
On to `N#Cc1c(NC(=O)CSc2nnnn2C2CCCC2)sc2c1CCCC2`, for which the cell count in assay [1] worked out at 527. For the same molecule, the inhibition in assay [1] is -1.8% (inactive); in assay [3], 36.6% (inactive); in assay [7], 11% (inactive); in assay [8] it was 26.3% (inactive). In addition, the inhibition of aggregation in assay [2] was -3.6% (inactive). In addition, the nuclei count in assay [2] was determined as 114%; in assay [3], 109%. Besides, the fluorescence slope was -0.392 (inactive) in assay [4] and 0.00642 (inactive) in assay [6]. Besides, in assay [5], the NADPH fluorescence slope is 2.8e-05 (inactive).
With `CCCC1CC(C)(C(=O)Cn2[nH]c(=O)ccc2=O)OC1=O` (centres undefined), the cell count in assay [1] was 580. For the same molecule, the inhibition in assay [1] was -22.2% (inactive); in assay [3], -76% (inactive); in assay [7], 22.7% (inactive); in assay [8], 25.6% (inactive). The inhibition of aggregation in assay [2] is -42.5% (inactive). Besides, the figures for the nuclei count in assay [2] and in assay [3] were 120% and 104%, respectively. Moreover, the fluorescence slope in assay [4] is -0.515 (inactive); in assay [6] it was 0.00625 (inactive). In assay [5], the NADPH fluorescence slope was 0.000145 (inactive).
Take `N#CC1=C(SCc2ccccc2)NC(=O)C(C#N)C12CCCC2` (centres undefined): in assay [1], the cell count was found to be 413. Also, the inhibition in assay [1] is 4% (inactive); in assay [3], -9.1% (inactive); in assay [7] it was 2.21% (inactive); in assay [8], -12.9% (inactive). Moreover, the inhibition of aggregation in assay [2] was -2.9% (inactive). In addition, the nuclei count came to 116% in assay [2] and 86.6% in assay [3]. For the same molecule, the fluorescence slope in assay [4] was -0.426 (inactive); in assay [6], 0.00517 (inactive). Besides, the NADPH fluorescence slope in assay [5] was 2e-05 (inactive).
With `CCN(Cc1cc2cc(OC)ccc2[nH]c1=O)C(=O)Cc1ccc(OC)cc1`, in assay [1], the cell count is 369. Further, the inhibition in assay [1] is 1.8% (inactive); in assay [3], -57.8% (inactive); in assay [7], 11.4% (inactive); in assay [8], 5.34% (inactive). Also, the inhibition of aggregation in assay [2] is -11.9% (inactive). Besides, the nuclei count in assay [2] stood at 114%; in assay [3], 124%. Further, the fluorescence slope is -0.549 (inactive) in assay [4] and 0.00319 (inactive) in assay [6]. In assay [5], the NADPH fluorescence slope was -9.8e-05 (inactive).
As to `O=C(OCC#CCSc1nc2ccccc2o1)c1ccco1`, the cell count in assay [1] turned out to be 541. In addition, the inhibition in assay [1] was 6.7% (inactive); in assay [3], -7.3% (inactive); in assay [7] it was -2.28% (inactive); in assay [8], -8.72% (inactive). Moreover, in assay [2], the inhibition of aggregation is -4.7% (inactive). Moreover, the nuclei count in assay [2] came out at 111%; in assay [3], 116%. For the same molecule, the fluorescence slope is -0.405 (inactive) in assay [4] and 0.00568 (inactive) in assay [6]. In addition, the NADPH fluorescence slope in assay [5] was 1.4e-05 (inactive).
As to `COc1ccc(C)cc1NC(=O)CNC(=O)Cn1ccc2ccccc2c1=O`, the cell count in assay [1] is 730. Moreover, the inhibition was -14.1% (inactive) in assay [1], 21.2% (inactive) in assay [3], 25.5% (inactive) in assay [7] and 20.3% (inactive) in assay [8]. In assay [2], the inhibition of aggregation was -10.4% (inactive). In addition, the nuclei count in assay [2] was determined as 108%; in assay [3], 96.3%. Further, the fluorescence slope was -0.461 (inactive) in assay [4] and 0.0048 (inactive) in assay [6]. Moreover, in assay [5], the NADPH fluorescence slope is -2.5e-05 (inactive).
